Assay results published in article PMC3747594 (ACS Chemical Biology, 2013).
Changes are numbered by the printed parent chain. Several values for one entry are separate records, joined by “and”; a condition that tells them apart may be missing. Equal entries are not always repeated.

Columns and labels:
K2P9.1 (TASK-3) = K2P9.1 (TASK-3) (Mus musculus, UniProt Q3LS21); assay: Two-electrode voltage clamp in Xenopus oocytes, K2P9.1; type: cell-based, Murine
How it was run: (§1)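 Murine channel cDNAs in pGEMHE/pMO were expressed in Xenopus oocytes and recorded by two-electrode voltage clamp. Bath contained 2 mM [K+]o at pH 7.4. Currents were elicited by a −150 to 50 mV ramp from a −80 mV holding potential. Responses were normalized to basal channel activity and fit with a modified Hill equation (EC50, Imax/Imin, Hill coefficient H). Values are mean ± SD or SEM from ≥2 independent experiments.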

K2P10.1 (TREK-2) = molecular target: T1, K2P10.1 (TREK-2) (Mus musculus, UniProt Q8BUW1); assay: Two-electrode voltage clamp in Xenopus oocytes, K2P10.1; type: cell-based, Murine
T1 sequence (Q8BUW1 1-535): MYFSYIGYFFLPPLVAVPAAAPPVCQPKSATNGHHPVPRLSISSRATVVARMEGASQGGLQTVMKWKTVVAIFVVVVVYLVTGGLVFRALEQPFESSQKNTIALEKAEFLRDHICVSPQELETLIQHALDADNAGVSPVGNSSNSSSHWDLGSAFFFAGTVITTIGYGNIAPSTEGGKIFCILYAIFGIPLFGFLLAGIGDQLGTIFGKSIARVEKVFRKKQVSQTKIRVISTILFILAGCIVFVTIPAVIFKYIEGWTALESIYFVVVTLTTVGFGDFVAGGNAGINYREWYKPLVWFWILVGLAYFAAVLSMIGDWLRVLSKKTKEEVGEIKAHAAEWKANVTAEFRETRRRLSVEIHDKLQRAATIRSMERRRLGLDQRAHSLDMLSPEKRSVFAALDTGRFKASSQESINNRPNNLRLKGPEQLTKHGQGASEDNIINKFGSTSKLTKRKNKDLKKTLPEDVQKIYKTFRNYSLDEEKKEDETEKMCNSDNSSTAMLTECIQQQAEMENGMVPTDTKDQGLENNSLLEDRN
How it was run: as §1

Kv7.2 (KCNQ2) = Kv7.2 (KCNQ2) (Homo sapiens, UniProt O43526); assay: Two-electrode voltage clamp in Xenopus oocytes, Kv7.2; type: cell-based; details: at 100 μM
Kv7.2 (KCNQ2), sequence (O43526 whole entry): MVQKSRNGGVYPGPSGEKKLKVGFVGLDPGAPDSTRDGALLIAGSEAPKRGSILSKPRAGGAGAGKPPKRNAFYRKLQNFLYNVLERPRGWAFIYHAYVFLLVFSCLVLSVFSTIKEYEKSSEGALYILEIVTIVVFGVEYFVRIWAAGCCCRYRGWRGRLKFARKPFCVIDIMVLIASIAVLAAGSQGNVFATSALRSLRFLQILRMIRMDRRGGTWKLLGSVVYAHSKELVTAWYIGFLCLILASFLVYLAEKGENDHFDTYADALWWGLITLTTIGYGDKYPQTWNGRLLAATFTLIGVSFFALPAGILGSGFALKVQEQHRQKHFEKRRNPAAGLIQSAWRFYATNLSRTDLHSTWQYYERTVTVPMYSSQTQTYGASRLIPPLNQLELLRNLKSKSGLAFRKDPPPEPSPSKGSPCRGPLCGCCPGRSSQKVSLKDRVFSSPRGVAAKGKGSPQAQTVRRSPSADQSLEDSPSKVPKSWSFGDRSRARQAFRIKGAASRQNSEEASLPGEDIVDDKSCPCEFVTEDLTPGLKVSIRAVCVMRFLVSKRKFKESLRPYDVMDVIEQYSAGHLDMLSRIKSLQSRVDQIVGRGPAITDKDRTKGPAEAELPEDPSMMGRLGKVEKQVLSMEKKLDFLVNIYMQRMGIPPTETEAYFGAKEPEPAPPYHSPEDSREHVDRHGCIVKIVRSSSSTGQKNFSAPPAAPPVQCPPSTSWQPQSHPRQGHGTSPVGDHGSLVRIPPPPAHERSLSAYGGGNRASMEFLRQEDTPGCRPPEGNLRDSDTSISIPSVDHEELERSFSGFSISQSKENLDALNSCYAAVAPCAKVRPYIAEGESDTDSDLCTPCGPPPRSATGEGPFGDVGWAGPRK

K2P3.1 (TASK-1) = K2P3.1 (TASK-1) (Mus musculus, UniProt O35111); assay: Two-electrode voltage clamp in Xenopus oocytes, K2P3.1; type: cell-based, Murine; details: at 100 μM compound
K2P3.1 (TASK-1), sequence (O35111 whole entry): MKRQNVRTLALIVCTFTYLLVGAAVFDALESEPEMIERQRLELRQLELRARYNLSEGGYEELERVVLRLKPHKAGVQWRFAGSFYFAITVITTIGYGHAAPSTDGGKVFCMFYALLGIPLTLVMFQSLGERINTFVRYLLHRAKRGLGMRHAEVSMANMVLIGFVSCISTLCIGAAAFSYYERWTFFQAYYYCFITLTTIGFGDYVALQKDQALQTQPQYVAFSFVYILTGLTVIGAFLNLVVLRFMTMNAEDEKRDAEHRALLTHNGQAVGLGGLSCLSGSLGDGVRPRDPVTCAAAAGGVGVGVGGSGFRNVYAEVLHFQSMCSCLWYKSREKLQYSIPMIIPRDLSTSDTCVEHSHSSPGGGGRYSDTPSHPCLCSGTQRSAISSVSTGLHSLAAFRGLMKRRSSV
How it was run: as §1

K2P2.1 (TREK-1) [1] = molecular target: T2, K2P2.1 (TREK-1) (Mus musculus, UniProt P97438); assay: Two-electrode voltage clamp in Xenopus oocytes, K2P2.1; type: cell-based, Murine
T2 sequence (P97438 1-411 isoform P97438-2): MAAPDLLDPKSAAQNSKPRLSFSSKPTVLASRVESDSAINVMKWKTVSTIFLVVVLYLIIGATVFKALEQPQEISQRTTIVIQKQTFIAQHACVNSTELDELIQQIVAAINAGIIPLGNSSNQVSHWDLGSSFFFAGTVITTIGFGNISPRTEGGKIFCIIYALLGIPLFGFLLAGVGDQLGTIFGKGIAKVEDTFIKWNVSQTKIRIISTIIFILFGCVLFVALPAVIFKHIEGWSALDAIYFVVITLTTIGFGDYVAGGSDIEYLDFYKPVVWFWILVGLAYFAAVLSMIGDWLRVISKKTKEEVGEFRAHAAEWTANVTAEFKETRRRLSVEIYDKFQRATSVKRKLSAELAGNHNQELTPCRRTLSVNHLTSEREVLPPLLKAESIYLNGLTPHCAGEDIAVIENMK

K2P2.1 (TREK-1)-3G = molecular target: T3, K2P2.1 (TREK-1)-3G (Mus musculus, UniProt P97438); assay: Two-electrode voltage clamp in Xenopus oocytes, 3G mutant; type: cell-based, Murine
T3 sequence (P97438 16-426): T2 sequence (P97438 1-411 isoform P97438-2) with M1V

K2P2.1 (TREK-1) [2] = molecular target: T2, K2P2.1 (TREK-1); assay: Whole cell patch clamp in HEK-293T cells, K2P2.1; type: cell-based, Murine
K2P2.1 (TREK-1) [3] = molecular target: T2, K2P2.1 (TREK-1); assay: Excised membrane patches; type: cell-based, Murine; details: 0 mV, 20 μM
K2P2.1 (TREK-1) G137I = molecular target: T4, K2P2.1 (TREK-1) G137I (Mus musculus, UniProt P97438, G152I); assay: Two-electrode voltage clamp in Xenopus oocytes, G137I mutant; type: cell-based, Murine
T4 sequence (P97438 1-411 isoform P97438-2 G137I): T2 sequence (P97438 1-411 isoform P97438-2) with G137I

K2P4.1 (TRAAK) = molecular target: T5, K2P4.1 (TRAAK) (Mus musculus, UniProt O88454); assay: Two-electrode voltage clamp in Xenopus oocytes, K2P4.1; type: cell-based, Murine
T5 sequence (O88454 1-398): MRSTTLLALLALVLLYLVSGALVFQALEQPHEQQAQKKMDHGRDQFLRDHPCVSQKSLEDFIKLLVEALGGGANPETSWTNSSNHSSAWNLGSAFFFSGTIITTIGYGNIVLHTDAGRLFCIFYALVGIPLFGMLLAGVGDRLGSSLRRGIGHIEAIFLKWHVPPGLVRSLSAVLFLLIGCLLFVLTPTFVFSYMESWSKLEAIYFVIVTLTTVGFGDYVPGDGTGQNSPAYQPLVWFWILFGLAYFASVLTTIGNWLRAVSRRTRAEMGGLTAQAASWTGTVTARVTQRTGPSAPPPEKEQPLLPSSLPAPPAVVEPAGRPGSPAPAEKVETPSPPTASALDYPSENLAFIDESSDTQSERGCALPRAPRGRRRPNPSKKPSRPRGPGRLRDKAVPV
How it was run: as §1

K2P2.1 (TREK-1) W275S = molecular target: T6, K2P2.1 (TREK-1) W275S (Mus musculus, UniProt P97438, W290S); assay: Two-electrode voltage clamp in Xenopus oocytes, W275S mutant; type: cell-based, Murine
T6 sequence (P97438 1-411 isoform P97438-2 W275S): T2 sequence (P97438 1-411 isoform P97438-2) with W275S
How it was run: as §1

K2P5.1 (TASK-2) = molecular target: T7, K2P5.1 (TASK-2) (Mus musculus, UniProt F6V9U5); assay: Two-electrode voltage clamp in Xenopus oocytes, K2P5.1; type: cell-based, Murine; details: at 100 μM compound
T7 sequence (F6V9U5 1-502): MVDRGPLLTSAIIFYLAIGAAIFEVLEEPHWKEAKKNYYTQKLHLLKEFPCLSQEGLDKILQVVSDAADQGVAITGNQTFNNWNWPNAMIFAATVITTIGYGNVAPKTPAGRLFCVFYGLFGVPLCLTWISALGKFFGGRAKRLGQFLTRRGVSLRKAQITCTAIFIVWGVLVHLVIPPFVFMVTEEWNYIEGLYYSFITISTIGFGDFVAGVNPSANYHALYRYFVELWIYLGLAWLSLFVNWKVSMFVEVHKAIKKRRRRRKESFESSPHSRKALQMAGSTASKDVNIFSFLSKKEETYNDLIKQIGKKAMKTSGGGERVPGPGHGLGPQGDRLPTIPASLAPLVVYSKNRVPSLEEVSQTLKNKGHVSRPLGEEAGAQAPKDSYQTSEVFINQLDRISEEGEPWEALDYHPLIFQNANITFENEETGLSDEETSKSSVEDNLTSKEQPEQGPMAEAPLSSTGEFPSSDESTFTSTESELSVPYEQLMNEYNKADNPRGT
How it was run: as §1

K2P18.1 (TRESK) = molecular target: T8, K2P18.1 (TRESK) (Mus musculus, UniProt Q6VV64); assay: Two-electrode voltage clamp in Xenopus oocytes, K2P18.1; type: cell-based, Murine; details: at 100 μM compound
T8 sequence (Q6VV64 1-394): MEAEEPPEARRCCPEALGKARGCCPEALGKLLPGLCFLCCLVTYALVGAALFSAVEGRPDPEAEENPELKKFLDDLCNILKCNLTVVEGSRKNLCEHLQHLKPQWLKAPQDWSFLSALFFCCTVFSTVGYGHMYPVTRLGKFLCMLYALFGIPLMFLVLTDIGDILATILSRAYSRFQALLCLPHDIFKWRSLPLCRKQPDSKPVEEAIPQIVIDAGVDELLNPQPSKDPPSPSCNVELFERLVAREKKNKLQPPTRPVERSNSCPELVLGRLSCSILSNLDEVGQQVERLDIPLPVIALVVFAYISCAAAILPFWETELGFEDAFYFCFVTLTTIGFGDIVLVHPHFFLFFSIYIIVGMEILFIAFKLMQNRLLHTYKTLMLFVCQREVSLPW
How it was run: as §1

K2P2.1 (TREK-1) [4] = details: at 1.6 mM; cited from earlier work
[5] = whole-cell, HEK-293T, 0 mV, 20 μM

K2P9.1 (TASK-3), sequence (Q3LS21 whole entry): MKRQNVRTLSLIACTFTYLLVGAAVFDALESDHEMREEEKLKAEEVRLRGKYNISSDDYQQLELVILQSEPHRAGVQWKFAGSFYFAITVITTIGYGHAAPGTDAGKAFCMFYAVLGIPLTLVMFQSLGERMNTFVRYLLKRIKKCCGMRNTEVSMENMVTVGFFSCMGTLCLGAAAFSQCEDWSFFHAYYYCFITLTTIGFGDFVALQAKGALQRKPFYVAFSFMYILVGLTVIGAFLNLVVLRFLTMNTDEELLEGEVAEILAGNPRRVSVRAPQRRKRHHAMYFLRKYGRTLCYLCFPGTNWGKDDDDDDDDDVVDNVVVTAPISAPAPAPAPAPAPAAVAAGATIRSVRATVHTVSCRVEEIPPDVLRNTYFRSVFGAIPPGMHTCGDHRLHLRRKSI

## CC1(C)c2cc(Cl)ccc2N(CCc2nnn[nH]2)c2ccc(Cl)cc21 [ML67-33, 2,7-dichloro-9,9-dimethyl-10-[2-(1H-tetrazol-5-yl)-ethyl]-9,10-dihydro-acridine]
K2P9.1 (TASK-3); at 100 μM
  Emax: 1.7 ± 0.3
K2P9.1 (TASK-3); at 150 μM
  Emax (fold): 2.1 ± 0.4 at 150 μM fold
K2P10.1 (TREK-2)
  Emax (fold): 11.4 ± 1.8 fold
  H (cooperativity coefficient from the Hill equation): 1.6 ± 0.6
K2P10.1 (TREK-2); at 100 μM
  Emax: 11.4 ± 1.8
Kv7.2 (KCNQ2)
  effect on Kv7.2 (KCNQ2) (in words): no effect
K2P3.1 (TASK-1)
  Emax (fold): 1.1 ± 0.0 fold and 1.1 ± 0.1 ^d fold
K2P2.1 (TREK-1) [1]; EC50 compared to ML67-18
  improved potency (fold): 5 fold
K2P2.1 (TREK-1) [1]; Xenopus oocytes
  H (cooperativity coefficient from the Hill equation): 3.6 ± 0.4
K2P2.1 (TREK-1) [1]; Xenopus oocytes, at 100 μM compound
  Emax (fold): 11.1 ± 0.4 fold
K2P2.1 (TREK-1) [1]; Xenopus oocytes, normalized to basal activity
  Emax (fold): 11.1 ± 0.4 fold and ~11 fold
K2P2.1 (TREK-1)-3G
  EC50: 49.4 ± 1.1 µM
  H (cooperativity coefficient from the Hill equation): 2.2 ± 0.4
K2P2.1 (TREK-1) [2]; HEK293 cells
  Emax (fold): 11.4 ± 1.1 fold
  H (cooperativity coefficient from the Hill equation): 2.3 ± 0.7
K2P2.1 (TREK-1) [2]; HEK cells, at 100 μM
  Emax: 11.4 ± 1.1
K2P2.1 (TREK-1) [2]; [5]
  half-maximal activation time (t1/2act): 4.1 ± 0.5 s
  time of return to baseline following washout (t1/2wash): 3.9 ± 0.5 s
K2P2.1 (TREK-1) [3]; inside-out patch
  t1/2act: 10.8 ± 1.3 s
  t1/2wash: 22.0 ± 5.1 s
K2P2.1 (TREK-1) [3]; outside-out patch
  t1/2act: 4.6 ± 0.9 s
  t1/2wash: 3.1 ± 0.7 s
K2P2.1 (TREK-1) G137I
  response to activation (in words): completely resistant
K2P2.1 (TREK-1) G137I; at 150 μM
  Emax (fold): 0.9 ± 0.1 at 150 μM fold
K2P4.1 (TRAAK)
  H (cooperativity coefficient from the Hill equation): 1.8 ± 0.4
K2P4.1 (TRAAK); at 100 μM compound
  Emax (fold): 14.7 ± 1.12 fold and 14.7 ± 1.1 fold and 14.7 ± 1.1 ^d fold
K2P2.1 (TREK-1) W275S
  Emax (fold): 5.1 ± 0.6 fold
  H (cooperativity coefficient from the Hill equation): 1.6 ± 0.7
K2P5.1 (TASK-2)
  Emax (fold): 2.0 ± 0.1 fold
K2P18.1 (TRESK)
  Emax (fold): 0.9 ± 0.1 fold and 0.9 ± 0.1 ^d fold

## ClC(Cl)Cl [chloroform]
K2P2.1 (TREK-1) [4]
  reported activation (fold): 5.5 fold
